Measurements: ChEMBL document CHEMBL3351772, “Xenortide Biosynthesis by Entomopathogenic Xenorhabdus nematophila” (J Nat Prod, 2014)
Square brackets hold non-standard residues; d marks the D form. Peptide text beside a SMILES is read from it. * marks the point of attachment. NMeF = CN[C@@H](Cc1ccccc1)C(=O)O; NMeL = CN[C@@H](CC(C)C)C(=O)O; NHPhenethyl = c1ccc(CCN*)cc1; NMeV = CN[C@H](C(=O)O)C(C)C

Assays:
Leishmania donovani = experiment: Antiparasitic activity against Leishmania donovani; format: functional, organism-based
Summary of the method: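 Leishmania donovani strain MHOM-ET-67/L82; assay run per an earlier published method.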

[1] = test system: Trypanosoma brucei rhodesiense; experiment: Antiparasitic activity against Trypanosoma brucei rhodesiense STIB900; format: functional, organism-based
Trypanosoma cruzi = experiment: Antiparasitic activity against Trypanosoma cruzi Tulahuen C4; format: functional, organism-based
Plasmodium falciparum = experiment: Antiparasitic activity against Plasmodium falciparum NF54; format: functional, organism-based
L6 = experiment: Cytotoxicity against rat L6 cells; format: cell-based
Summary of the method: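 Rat L6 skeletal myoblasts; cytotoxicity assay run per an earlier published method.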

| IC50 (Leishmania donovani) | IC50 [1] | IC50 (Trypanosoma cruzi) | IC50 (Plasmodium falciparum) | Compound | IC50 (L6) |
| --- | --- | --- | --- | --- | --- |
| 0.459 µM |  |  |  | CCCCCCCCCCCCCCCCOP(=O)([O-])OCC[N+](C)(C)C [MILTEFOSINE] |  |
| 111 µM | 1.57 µM | 11.7 µM | 0.76 µM | CN[C@@H](CC(C)C)C(=O)N(C)[C@@H](Cc1ccccc1)C(=O)NCCc1c[nH]c2ccccc12 [XENORTIDE B] | 13.7 µM |
| 25 µM | 89.2 µM | 132 µM | > 126 µM | CN[C@H](C(=O)N(C)[C@@H](Cc1ccccc1)C(=O)NCCc1ccccc1)C(C)C (H-[NMeV]-[NMeF]-NHPhenethyl) | > 253 µM |
| 124 µM | 22.5 µM | 46.4 µM | 19.2 µM | CN[C@@H](CC(C)C)C(=O)N(C)[C@@H](Cc1ccccc1)C(=O)NCCc1ccccc1 [XENORTIDE A] (H-[NMeL]-[NMeF]-NHPhenethyl) | 116 µM |
| 17.3 µM | 4.92 µM | 52.7 µM | 7.66 µM | CN[C@H](C(=O)N(C)[C@@H](Cc1ccccc1)C(=O)NCCc1c[nH]c2ccccc12)C(C)C | 85.6 µM |
